In ChEMBL document CHEMBL2390828, “Synthesis and biological characterization of spiro[2H-(1,3)-benzoxazine-2,4'-piperidine] based histone deacetylase inhibitors” (Eur J Med Chem, 2013):
The source made the active and inactive calls. No cut-off for these calls is given here.

Experiments:
[1] = biological target: Histone deacetylase; experiment: Inhibition of HDAC in human Hela cell nuclear extract after 15 mins; format: protein assay
[2] = system: K562; experiment: Cytotoxicity against human K562 cells; format: functional, cell-based
[3] = system: A549; experiment: Cytotoxicity against human A549 cells; format: functional, cell-based
[4] = system: HCT-116; experiment: Cytotoxicity against human HCT116 cells; format: functional, cell-based
[5] = Metabolic stability in mouse liver microsomes after 30 mins by LC-MS/MS analysis; format: ADME, Microsome; details: read-out: Stability
Outline: (§1)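 Compounds were incubated with mouse or human liver microsomal preparation for 30 min at 37 °C. The reaction was stopped with CH3CN. Unmetabolized compound was quantified by LC-MS/MS in MRM mode and reported as percent remaining. Replicates n ≥ 2, mean values given.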

[6] = Metabolic stability in human liver microsomes after 30 mins by LC-MS/MS analysis; format: ADME, Microsome; details: read-out: Stability; outline: as §1
[7] = system: Mus musculus; experiment: Toxicity in CD1 mouse xenografted with human HCT116 cells assessed as body weight change at 75 to 150 mg/kg, po qd administered 5 days a week for 2 weeks; format: organism-based, HCT-116; set-up: dose 75-150 mg/kg, route oral; details: in vivo
Outline: (§2)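 Female CD-1 nude mice received 5 × 10⁶ HCT116 cells subcutaneously in the flank. Once tumours reached 100 mm³, dosing was 75 or 150 mg/kg orally, once daily, 5 days/week for 2 weeks. Tumour volume and body weight were followed. Tumour/control (T/C) ratio was calculated against vehicle controls.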

[8] = Tmax in CD1 mouse at 5 mg/kg, iv and 15 mg/kg, po; format: ADME, organism-based; details: in vivo
Outline: (§3)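 CD-1 mice got single doses of 5 mg/kg iv or 15 mg/kg orally. The iv vehicle was water with 3% DMSO and 9.7% encapsin. The oral vehicle was water with 5% DMSO and 9.5% encapsin. Plasma PK parameters were calculated, including AUC0–∞, clearance, half-life, Vss, cmax and oral bioavailability.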

[9] = Cmax in CD1 mouse at 15 mg/kg, po; details: CD1, mouse, in vivo
[10] = AUC (0 to infinity) in CD1 mouse at 15 mg/kg, po; format: ADME, organism-based; set-up: time infinity, dose 15 mg/kg, route oral; details: plasma; outline: as §3
[11] = Cmax in CD1 mouse at 5 mg/kg, iv; format: ADME, organism-based; set-up: dose 5 mg/kg, route intravenous; details: in vivo; outline: as §3
[12] = AUC (0 to infinity) in CD1 mouse at 5 mg/kg, iv; format: ADME, organism-based; set-up: time infinity, dose 5 mg/kg, route intravenous; details: plasma; outline: as §3
[13] = Oral bioavailability in CD1 mouse at 15 mg/kg; details: in vivo
[14] = system: HCT-116; experiment: Induction of apoptosis in human HCT116 cells assessed as increase in sub-G1 population after 24 hrs by propidium iodide staining-based FACS analysis; format: functional, cell-based
Outline: (§4)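 HCT116 colon carcinoma cells were exposed to several concentrations for 24 h. Cell-cycle profiles were read by flow cytometry, with G0/G1, G2/M and sub-G1 fractions scored.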

[15] = system: HCT-116; experiment: Antitumor activity against human HCT116 cells […] in po dosed CD1 mouse administered 5 days a week for 2 weeks relative to control; format: functional, organism-based; outline: as §2
[16] = system: HCT-116; experiment: Cell cycle arrest in human HCT116 cells assessed as accumulation at G0/G1 phase at lower dose after 24 hrs by propidium iodide staining-based FACS analysis; format: functional; outline: as §4
[17] = system: HCT-116; experiment: Antitumor activity against human HCT116 cells […] in CD1 mouse at 150 mg/kg, po administered 5 days a week for 2 weeks relative to control; format: functional; outline: as §2
[18] = biological target: Histone deacetylase 2 (Homo sapiens, UniProt Q92769); experiment: Inhibition of HDAC2 (unknown origin)
[19] = Solubility of the compound at pH 7.4; format: physicochemical; details: buffer
[20] = biological target: T1, Protein deacetylase HDAC6 (Homo sapiens, UniProt Q9UBN7); experiment: Inhibition of HDAC6 (unknown origin)
T1 sequence (Q9UBN7 whole entry): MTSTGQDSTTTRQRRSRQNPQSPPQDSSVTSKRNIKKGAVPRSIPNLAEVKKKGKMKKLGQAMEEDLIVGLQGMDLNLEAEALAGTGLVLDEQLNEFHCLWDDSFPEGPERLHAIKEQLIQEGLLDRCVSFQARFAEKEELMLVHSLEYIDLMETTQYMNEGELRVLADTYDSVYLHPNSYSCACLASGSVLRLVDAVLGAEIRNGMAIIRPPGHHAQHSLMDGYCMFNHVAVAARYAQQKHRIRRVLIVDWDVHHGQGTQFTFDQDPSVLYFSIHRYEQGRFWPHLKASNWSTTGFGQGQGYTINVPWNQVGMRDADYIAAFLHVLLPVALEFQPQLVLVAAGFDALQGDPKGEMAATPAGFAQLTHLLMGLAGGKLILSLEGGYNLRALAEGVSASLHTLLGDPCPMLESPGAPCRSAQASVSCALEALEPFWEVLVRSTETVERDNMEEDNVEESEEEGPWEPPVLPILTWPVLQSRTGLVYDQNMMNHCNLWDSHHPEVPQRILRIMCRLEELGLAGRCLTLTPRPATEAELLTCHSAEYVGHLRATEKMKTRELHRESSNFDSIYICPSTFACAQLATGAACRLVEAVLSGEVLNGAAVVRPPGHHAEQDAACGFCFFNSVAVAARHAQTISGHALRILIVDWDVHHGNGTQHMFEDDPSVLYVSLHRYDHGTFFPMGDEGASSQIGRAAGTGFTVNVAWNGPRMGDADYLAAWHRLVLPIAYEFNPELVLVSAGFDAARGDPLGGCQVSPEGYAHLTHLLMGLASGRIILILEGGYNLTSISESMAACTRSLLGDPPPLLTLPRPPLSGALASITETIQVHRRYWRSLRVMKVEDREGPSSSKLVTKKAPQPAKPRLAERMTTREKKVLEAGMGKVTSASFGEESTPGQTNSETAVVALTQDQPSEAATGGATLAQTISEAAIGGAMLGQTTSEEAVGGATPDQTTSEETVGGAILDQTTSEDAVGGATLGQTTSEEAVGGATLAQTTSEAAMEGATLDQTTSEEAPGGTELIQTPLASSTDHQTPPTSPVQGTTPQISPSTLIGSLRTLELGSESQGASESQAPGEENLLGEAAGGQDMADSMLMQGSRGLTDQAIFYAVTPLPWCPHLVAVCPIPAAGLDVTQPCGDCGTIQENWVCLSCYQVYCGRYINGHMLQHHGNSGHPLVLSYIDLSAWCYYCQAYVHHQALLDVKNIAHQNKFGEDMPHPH

[21] = Terminal half life in CD1 mouse at 5 mg/kg, iv and 15 mg/kg, po; format: ADME, organism-based; details: in vivo, read-out: beta t1/2 (converted); outline: as §3
[22] = biological target: Histone deacetylase 3 (Homo sapiens, UniProt O15379); experiment: Inhibition of HDAC3 (unknown origin)
[23] = Permeability from apical to basolateral side across human Caco2 cells after 2 hrs by LC-MS analysis; format: ADME, cell-based; details: Caco-2, read-out: permeability
[24] = biological target: Histone deacetylase (Homo sapiens) (UniProt Q13547+O15379+Q9UBN7+Q92769+Q9UQL6+Q8WUI4+Q9BY41+Q96DB2+P56524+Q9UKV0+Q969S8); experiment: Inhibition of HDAC in human K562 cells assessed as increase in histone acetylation level after 2 to 8 hrs by flow cytometry; format: cell-based
Outline: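 K562 cells were treated at 0.1, 0.5, 1 and 3 µM. Histone acetylation was measured by flow cytometry and reported as the ratio of acetylation level in treated over control cells.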

[25] = system: HCT-116; experiment: Antitumor activity against human HCT116 cells […] in CD1 mouse at 75 mg/kg, po administered 5 days a week for 2 weeks relative to control; format: functional; outline: as §2
[26] = system: Mus musculus; experiment: Inhibition of HDAC in human HCT116 cells […] in CD1 mouse at 75 to 150 mg/kg, po administered 5 days a week for 2 weeks by immunohistochemistry relative to control; format: functional, organism-based; details: HCT-116
Outline: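 Tumours came from HCT116 xenograft-bearing CD-1 nude mice dosed orally at 75 or 150 mg/kg once daily, 5 days/week for 2 weeks. Sections were taken at the end of treatment from vehicle and treated mice. Histone acetylation was stained by immunohistochemistry (anti-acetyl H4 clone T25, 1:13,000) and scored by positive cells and signal intensity.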

[27] = Volume of distribution at steady state in CD1 mouse at 5 mg/kg, iv and 15 mg/kg, po; format: ADME, organism-based; details: in vivo, read-out: Vdss; outline: as §3
[28] = biological target: T2, Voltage-gated inwardly rectifying potassium channel KCNH2 (Homo sapiens, UniProt Q12809); experiment: Inhibition of human ERG channel
[29] = system: HCT-116; experiment: Cell cycle arrest in human HCT116 cells assessed as accumulation at G2/M phase at higher dose after 24 hrs by propidium iodide staining-based FACS analysis; format: functional; outline: as §4
[30] = Clearance in CD1 mouse at 5 mg/kg, iv and 15 mg/kg, po; format: ADME, organism-based; details: in vivo; outline: as §3
[31] = biological target: T2, Voltage-gated inwardly rectifying potassium channel KCNH2; experiment: Displacement of [3H]astemizole from human ERG channel transfected in HEK293 cells after 60 mins by liquid scintillation counting analysis; format: cell-based

Sequence of Histone deacetylase 3 (O15379 whole entry): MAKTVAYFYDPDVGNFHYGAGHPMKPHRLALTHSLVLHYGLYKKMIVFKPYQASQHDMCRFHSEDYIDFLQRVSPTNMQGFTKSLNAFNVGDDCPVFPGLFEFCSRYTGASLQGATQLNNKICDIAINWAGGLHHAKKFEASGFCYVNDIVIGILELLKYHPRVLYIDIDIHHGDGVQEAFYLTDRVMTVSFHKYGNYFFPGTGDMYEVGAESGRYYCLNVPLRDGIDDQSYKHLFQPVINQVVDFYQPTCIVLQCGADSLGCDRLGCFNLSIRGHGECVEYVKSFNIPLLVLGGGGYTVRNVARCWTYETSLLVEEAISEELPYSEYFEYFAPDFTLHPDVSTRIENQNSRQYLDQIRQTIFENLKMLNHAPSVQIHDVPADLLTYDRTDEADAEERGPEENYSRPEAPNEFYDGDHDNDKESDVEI
Sequence of Histone deacetylase 2 (Q92769 whole entry): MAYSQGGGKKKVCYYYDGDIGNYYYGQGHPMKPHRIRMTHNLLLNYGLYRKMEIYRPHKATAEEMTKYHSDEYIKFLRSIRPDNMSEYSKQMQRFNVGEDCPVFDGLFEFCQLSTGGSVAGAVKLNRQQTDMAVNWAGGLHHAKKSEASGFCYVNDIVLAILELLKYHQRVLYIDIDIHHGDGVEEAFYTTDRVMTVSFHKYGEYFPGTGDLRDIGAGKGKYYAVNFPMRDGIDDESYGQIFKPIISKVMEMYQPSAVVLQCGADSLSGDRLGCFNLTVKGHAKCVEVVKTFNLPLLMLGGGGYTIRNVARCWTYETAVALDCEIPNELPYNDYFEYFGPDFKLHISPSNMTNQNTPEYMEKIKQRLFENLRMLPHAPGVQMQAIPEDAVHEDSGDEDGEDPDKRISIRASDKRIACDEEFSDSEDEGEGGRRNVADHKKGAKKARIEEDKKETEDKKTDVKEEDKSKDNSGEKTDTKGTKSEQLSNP
T2 sequence (Q12809 whole entry): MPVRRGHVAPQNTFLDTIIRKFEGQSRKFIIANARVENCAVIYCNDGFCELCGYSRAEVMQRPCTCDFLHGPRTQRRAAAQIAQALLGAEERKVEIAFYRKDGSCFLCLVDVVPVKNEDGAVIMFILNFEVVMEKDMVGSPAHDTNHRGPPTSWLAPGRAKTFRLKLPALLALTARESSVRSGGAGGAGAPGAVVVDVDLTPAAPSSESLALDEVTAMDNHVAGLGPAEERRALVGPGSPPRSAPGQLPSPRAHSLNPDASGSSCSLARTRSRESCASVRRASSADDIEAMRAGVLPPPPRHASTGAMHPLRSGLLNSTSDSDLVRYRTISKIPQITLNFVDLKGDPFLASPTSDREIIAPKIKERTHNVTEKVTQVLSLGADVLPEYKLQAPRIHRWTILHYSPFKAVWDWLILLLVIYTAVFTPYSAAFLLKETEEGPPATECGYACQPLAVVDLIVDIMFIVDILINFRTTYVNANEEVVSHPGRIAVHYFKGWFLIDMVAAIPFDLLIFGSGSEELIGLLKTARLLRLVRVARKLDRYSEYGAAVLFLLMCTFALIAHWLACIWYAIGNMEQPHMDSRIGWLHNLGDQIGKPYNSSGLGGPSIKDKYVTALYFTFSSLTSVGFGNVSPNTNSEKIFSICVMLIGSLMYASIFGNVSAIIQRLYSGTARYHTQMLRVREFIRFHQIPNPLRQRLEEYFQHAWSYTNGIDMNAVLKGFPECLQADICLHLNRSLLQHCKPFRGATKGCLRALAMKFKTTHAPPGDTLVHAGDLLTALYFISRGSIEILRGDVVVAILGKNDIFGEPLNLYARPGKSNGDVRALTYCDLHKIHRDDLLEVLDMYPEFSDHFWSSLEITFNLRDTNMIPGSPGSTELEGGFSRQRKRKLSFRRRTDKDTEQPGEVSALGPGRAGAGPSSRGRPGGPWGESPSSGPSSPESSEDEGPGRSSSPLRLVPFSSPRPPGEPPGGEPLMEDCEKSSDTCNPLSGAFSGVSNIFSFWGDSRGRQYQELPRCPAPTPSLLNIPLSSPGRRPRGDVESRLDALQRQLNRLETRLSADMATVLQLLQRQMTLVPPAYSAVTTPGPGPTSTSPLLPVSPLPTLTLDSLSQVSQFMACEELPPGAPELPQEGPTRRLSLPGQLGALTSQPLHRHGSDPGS

Structure (SMILES)	IC50 [1] [nM]	IC50 [2] [nM]	IC50 [3] [nM]	IC50 [4] [nM]	remaining at 0.5 h [5] [%]	remaining at 0.5 h [6] [%]	Tmax [8] [min]	Cmax [9] [µM]	AUC(0-inf) [10] [ng·h/mL]	Cmax [11] [µM]	AUC(0-inf) [12] [ng·h/mL]	bioavailability [13] [%]	IC50 [18] [nM]	IC50 [20] [nM]	IC50 [22] [nM]	Vd [27] [L/kg]	clearance [30] [mL/min/kg]	further results
O=C(/C=C/c1ccc2c(c1)C(=O)N(Cc1ccccc1)C1(CCN(Cc3ccc(F)cc3)CC1)O2)NO	667	1570	3040	2030	–	–	–	–	–	–	–	–	–	–	–	–	–	–
CN1CCC2(CC1)Oc1ccc(/C=C/C(=O)NO)cc1C(=O)N2Cc1ccccc1	174	360	912	326	19	53	–	–	–	–	–	–	–	–	–	–	–	–
CN1C(=O)c2cc(/C=C/C(=O)NO)ccc2OC12CCNCC2	204	14200	17900	12100	–	–	–	–	–	–	–	–	–	–	–	–	–	–
O=C(/C=C/c1ccc2c(c1)C(=O)N(Cc1ccccc1)C1(CCNCC1)O2)NO	59	1520	3190	857	–	–	–	–	–	–	–	–	–	–	–	–	–	–
O=C(/C=C/c1ccc2c(c1)C(=O)NC1(CCN(Cc3ccccc3)CC1)O2)NO	83	582	1410	515	75	77	15	2.71	1960	13.5	1530	42.8	192	110	87	8.5	54.5	Activity [7]: Non-toxic; Activity [14]: Dose-dependent effect; Activity [15]: Dose-dependent effect; Activity [16]: Active; T/C [17]: 0.33; solubility [19]: > 200 µM; half-life [21]: 804 min; Papp A→B at 2 h [23]: 0.4 ×10⁻⁶ cm/s; inhibition [24]: Dose-dependent effect; T/C [25]: 0.59; inhibition [26]: Active; inhibition (INH) [28]: 54%; Activity [29]: Active
CN1CCC2(CC1)NC(=O)c1cc(/C=C/C(=O)NO)ccc1O2	99	1490	2700	886	–	–	–	–	–	–	–	–	–	–	–	–	–	–
O=C(/C=C/c1ccc2c(c1)C(=O)CC1(CCN(Cc3ccc(F)cc3)CC1)O2)NO	108	681	1320	777	–	–	15	1.83	1240	11	1490	27.6	310	190	90	5.9	55.8	IC50 [31]: 2380 nM
O=C(/C=C/c1ccc2c(c1)C(=O)CC1(CCN(CCc3ccccc3)CC1)O2)NO	113	180	551	201	–	–	15	2.49	1600	6.34	1040	51.1	190	160	130	8.6	79.8	–
CN1C(=O)c2cc(/C=C/C(=O)NO)ccc2OC12CCN(Cc1ccc(F)cc1)CC2	137	734	2100	848	39	60	–	–	–	–	–	–	–	–	–	–	–	–
